From ChEMBL document CHEMBL1772938, “Optimization of 3-(phenylthio)quinolinium compounds against opportunistic fungal pathogens” (Eur J Med Chem, 2011) come the findings set out here.

The subject of data set [1] is Cryptococcus neoformans. Nature of the data set: Antimicrobial activity against Cryptococcus neoformans ATCC 90113 by CLSI method. It is filed as functional. The procedure, abridged:
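C. neoformans in Sabouraud dextrose broth, inoculum per the 0.5 McFarland standard. Saline serial dilutions of DMSO samples were tested in duplicate, with a final top concentration of 20 μg/mL. OD 630 nm was read before and after incubation. IC50 was derived from % growth versus concentration. MIC was judged visually as the lowest concentration with no detectable growth. Amphotericin B served as the drug control.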

Data set [2] relates to Candida albicans. The data set can be described thus: Antimicrobial activity against Candida albicans ATCC 90028 by CLSI method. In kind it is functional. The procedure, abridged:
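C. albicans inoculum was made to the 0.5 McFarland standard in Sabouraud dextrose broth or RPMI 1640. Samples came from DMSO stocks serially diluted in saline, in duplicate, starting at a final 20 μg/mL. Plates were read at OD 630 nm before and after incubation. IC50 came from the % growth versus concentration plot; MIC was the lowest concentration with no visible growth. Included: growth, solvent and blank controls, plus amphotericin B.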

Data set [3] has as its system Aspergillus fumigatus. Nature of the data set: Antimicrobial activity against Aspergillus fumigatus ATCC 90906 by CLSI method. It is filed as functional. The procedure, abridged:
(§1)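 Modified CLSI broth microdilution. DMSO stocks were serially diluted in saline and run in duplicate. Inoculum was set by the 0.5 McFarland standard in YM broth for MIC, or in RPMI-1640 + 5% Alamar Blue for IC50. The top final concentration was 20 μg/mL. Fluorescence (544ex/590em) was read before and after incubation. IC50 was taken from % growth versus concentration; MIC was read visually as no blue-to-pink change.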

The subject of data set [4] is Cryptococcus neoformans. The data set can be described thus: Antimicrobial activity against Cryptococcus neoformans ATCC 90113 by alamar blue assay. It is filed as functional, organism-based. On the technique in general: The colour change of resazurin is a common sign of viable cells or microbes.
Data set [5] concerns Candida albicans. Nature of the data set: Antimicrobial activity against Candida albicans ATCC 90028 by alamar blue assay. It is filed as functional, organism-based.
Data set [6] has as its system Aspergillus fumigatus. The data set can be described thus: Antimicrobial activity against Aspergillus fumigatus ATCC 90906 by alamar blue assay. In kind it is functional, organism-based. The procedure, abridged:
as §1

The subject of data set [7] is Nakaseomyces glabratus. Nature of the data set: Antimicrobial activity against Candida glabrata ATCC 90030 by CLSI method. In kind it is functional. The procedure, abridged: (§2)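 Modified CLSI microdilution. DMSO samples were serially diluted in saline and tested in duplicate against inoculum adjusted by the 0.5 McFarland standard. The final test range started at 20 μg/mL. Plates were read before and after incubation. IC50 came from % growth versus concentration; MIC was the lowest concentration without visible growth. Growth, solvent, blank and amphotericin B controls were on each plate.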

In data set [8] the test system is Pichia kudriavzevii. The data set can be described thus: Antimicrobial activity against Candida krusei ATCC 6258 by CLSI method. In kind it is functional. The method, boiled down: as §2
Data set [9] concerns Nakaseomyces glabratus. Nature of the data set: Antimicrobial activity against Candida glabrata ATCC 90030 by alamar blue assay. In kind it is functional, organism-based.
Data set [10] relates to Pichia kudriavzevii. The data set can be described thus: Antimicrobial activity against Candida krusei ATCC 6258 by alamar blue assay. In kind it is functional, organism-based.
Data set [11] in a line: Selectivity index, ratio of TC50 for african green monkey Vero cells to IC50 for Cryptococcus neoformans ATCC 90113. It is filed as toxicity, cell-based. Particulars: read-out: Selectivity Index.
In data set [12] the test system is Vero. Nature of the data set: Cytotoxicity against african green monkey Vero cells at 10 ug/ml after 48 hrs by neutral red assay. The conditions noted are these: chlorocebus sabaeus. It is filed as cell-based. The procedure, abridged:
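VERO kidney cells were seeded at 25,000 cells/well and incubated 24 h. Samples were added up to 10 μg/mL and incubated a further 48 h. Viable cells were counted by neutral red uptake. IC50 came from growth-inhibition dose curves. Doxorubicin was the positive control and DMSO the vehicle control.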

Some results are limits rather than exact numbers.

In general, MIC refers to the lowest concentration found to suppress growth. As usually defined, the IC50 is the concentration that gives 50% inhibition. As for `FC(F)(F)c1cccc(Sc2cc3ccccc3[n+](CCCCCC3CCCCC3)c2)c1.[I-]`, the MFC in data set [1] was 0.6 µg/mL; in data set [2], 5 µg/mL; in data set [3], over 20 µg/mL; in data set [7], 10 µg/mL; in [8], 2.5 µg/mL. For the same compound, the MIC in data set [1] came out at 0.6 µg/mL; in data set [2], 2.5 µg/mL; in [3] it was 2.5 µg/mL; in data set [7], 10 µg/mL; in data set [8] it was 2.5 µg/mL. For the same compound, the IC50 in data set [4] amounted to 0.4 µg/mL; in data set [5] it was 1.3 µg/mL; in [6], 2.2 µg/mL; in data set [9], 4.6 µg/mL; in data set [10], 1.2 µg/mL. Further, the selectivity ratio in data set [11] was over 25. Further, in data set [12], the Activity result is recorded as “Non-toxic”.

`Oc1cccc(Sc2cc3ccccc3[n+](CCCCCC3CCCCC3)c2)c1.[I-]`: the MFC is 5 µg/mL in data set [1]; 20 µg/mL in data set [2]; over 20 µg/mL in data set [3]; over 20 µg/mL in data set [7]; 20 µg/mL in data set [8]. Also, the MIC was 2.5 µg/mL in data set [1]; 10 µg/mL in data set [2]; 20 µg/mL in [3]; over 20 µg/mL in data set [7]; 10 µg/mL in data set [8]. The IC50 in data set [4] is 1.3 µg/mL; in [5] it was 3.5 µg/mL; in [6], 10 µg/mL; in [9], over 20 µg/mL; in data set [10] it was 5.1 µg/mL. Also, the selectivity ratio in [11] was over 7.7. Also, the Activity result in [12] is “Non-toxic”.

Take `N#Cc1cccc(Sc2cc3ccccc3[n+](CCCCCC3CCCCC3)c2)c1.[I-]`: the MFC in data set [1] was 5 µg/mL; in data set [2], 20 µg/mL; in [3], over 20 µg/mL; in data set [7], 20 µg/mL; in data set [8], 10 µg/mL. For the same compound, the minimal inhibitory concentration (MIC) in data set [1] was 1.3 µg/mL; in [2], 20 µg/mL; in data set [3], 20 µg/mL; in [7], 20 µg/mL; in data set [8], 5 µg/mL. For the same compound, the IC50 in [4] was 0.7 µg/mL; in data set [5], 6.7 µg/mL; in [6] it was 19 µg/mL; in data set [9], 13 µg/mL; in data set [10], 1.4 µg/mL. Besides, the selectivity ratio in data set [11] is over 14. In data set [12], the Activity entry is on record as “Non-toxic”.

Turning to `FC(F)(F)c1ccc(Sc2cc3ccccc3[n+](CCCCCC3CCCCC3)c2)cc1.[I-]`, the MFC is 0.6 µg/mL in data set [1]; 2.5 µg/mL in data set [2]; over 20 µg/mL in data set [3]; 10 µg/mL in data set [7]; 5 µg/mL in data set [8]. Moreover, the MIC stood at 0.6 µg/mL in data set [1]; 2.5 µg/mL in [2]; 2.5 µg/mL in data set [3]; 10 µg/mL in data set [7]; 2.5 µg/mL in data set [8]. The IC50 in data set [4] turned out to be 0.3 µg/mL; in data set [5], 0.8 µg/mL; in data set [6] it was 1.7 µg/mL; in [9], 4.7 µg/mL; in data set [10], 1.3 µg/mL. The selectivity ratio in data set [11] is over 33. The Activity result in [12] was “Non-toxic”.

For `Oc1ccc(Sc2cc3ccccc3[n+](CCCCCC3CCCCC3)c2)cc1.[I-]`, the MFC in [1] is 2.5 µg/mL; in [2], 20 µg/mL; in data set [3] it was over 20 µg/mL; in data set [7], over 20 µg/mL; in data set [8], 5 µg/mL. Also, the MIC in [1] is 1.3 µg/mL; in data set [2], 10 µg/mL; in [3] it was 20 µg/mL; in [7], over 20 µg/mL; in data set [8] it was 5 µg/mL. For the same compound, the IC50 in data set [4] is 0.7 µg/mL; in data set [5], 3.9 µg/mL; in data set [6] it was 7.9 µg/mL; in [9], over 20 µg/mL; in [10] it was 1.5 µg/mL. Besides, in data set [11], the selectivity ratio is over 14. Besides, the Activity result in data set [12] is given as “Non-toxic”.

Consider `N#Cc1ccc(Sc2cc3ccccc3[n+](CCCCCC3CCCCC3)c2)cc1.[I-]`, for which the MFC in data set [1] is 5 µg/mL; in [2], 20 µg/mL; in [3] it was over 20 µg/mL; in [7] it was 20 µg/mL; in [8], 10 µg/mL. The MIC in data set [1] is 1.3 µg/mL; in data set [2], 10 µg/mL; in [3], 20 µg/mL; in data set [7] it was 10 µg/mL; in [8], 5 µg/mL. The IC50 in data set [4] turned out to be 0.5 µg/mL; in data set [5], 6.2 µg/mL; in [6] it was 19 µg/mL; in data set [9], 6.3 µg/mL; in [10], 2.3 µg/mL. In data set [11], the selectivity ratio is over 20. The Activity entry in [12] is “Non-toxic”.
